Cneo AK release – Cryptococcus neoformans lysis via adenylate kinase release. C. neoformans lysis, adenylate kinase release luminescence, 4 h; normalised: neutral wells 0, clomiphene wells 100. lysis activity, % at 15 µM. hit rate 0.2% among 360,000. AID 651654;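 active = mean lysis activity across replicates of at least 80%, whatever share of replicates individually reach that level; inactive = mean lysis activity below 80%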
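Material – log-phase Cryptococcus neoformans yeast cells · Input – 5 × 10^6 yeast cells/mL · Medium – fresh YPD growth medium · Doses – single compound concentration per well · Timing – static 4 h at 37 °C with compound, 1 h detection · Detection – adenylate kinase release luminescence · Read-out – signal increase indicating cell lysis · Control set – Clomiphene as positive lysis control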
PglD DTNB – PglD (C. jejuni) enzyme inhibition | purified PglD enzyme, DTNB colorimetric CoA detection | inhibition, % at 12.5 µM | hit rate 0.098% among 360,000 | AID 602405; in the data active = inhibition above about 16%, passing the limit was not always enough
rRNA inh HTS – inhibitors of bacterial rRNA selective over humanized ribosomes. GFP signal change (wild-type ribosome), % (test concentration not listed). hit rate 1.6% among 350,000. E. coli WT GFP vs humanized-ribosome RFP mutants, fluorescence, 24 h; active compounds read low; DMSO median 0, no signal -100;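 active = significant combined selectivity score with lowered wild-type GFP, culture density cut under 30%, mutant RFP and density less affected; inactive = any of these conditions unmet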
RAD52 inh – blocks human RAD52 DNA annealing. P43351. recombinant RAD52 DNA annealing, FRET fluorescence. inhibition, % at 18.7 µM. hit rate 0.46% among 360,000;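 active = every replicate showing at least 50% inhibition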
Target sequence (P43351 whole entry, looked up): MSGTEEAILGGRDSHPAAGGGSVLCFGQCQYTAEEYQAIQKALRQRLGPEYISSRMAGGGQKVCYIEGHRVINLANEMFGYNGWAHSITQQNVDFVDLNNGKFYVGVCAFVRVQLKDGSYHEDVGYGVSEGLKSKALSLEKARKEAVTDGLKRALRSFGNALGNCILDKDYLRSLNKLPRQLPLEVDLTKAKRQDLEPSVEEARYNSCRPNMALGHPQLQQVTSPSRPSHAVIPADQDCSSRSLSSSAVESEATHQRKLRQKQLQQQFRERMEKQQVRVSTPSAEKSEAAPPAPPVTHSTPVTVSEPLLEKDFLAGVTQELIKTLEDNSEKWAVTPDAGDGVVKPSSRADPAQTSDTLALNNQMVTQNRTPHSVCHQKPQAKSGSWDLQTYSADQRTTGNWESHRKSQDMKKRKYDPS
RAD54 branch – RAD54 (human) branch migration inhibition. RAD54 Holliday junction branch migration, FAM/BHQ fluorescence. hit rate 0.14% among 360,000. Q92698. AID 602329. inhibition, % at 10.4 µM;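 active = mean normalized replicate activity at least 40 and at least half of replicates scoring 40 or more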;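 also: 0% = median of neutral control wells and 100% = median of positive control wells; inhibitors cause a drop in the FAM fluorescence signal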
The depositor's hits bear a star; . = no result shown. Sampled rows, rich in hits. Any-hit rate of the full collection: about 1.9%.

SMILES	Cneo AK release	PglD DTNB	rRNA inh HTS	RAD52 inh	RAD54 branch
C[C@@H]1CN([C@@H](C)CO)C(=O)c2cc(NC(=O)Nc3ccccc3)ccc2O[C@@H](C)CCCCO[C@@H]1CN(C)Cc1ccc2c(c1)OCO2	-1	1	4	44	-3
C[C@H](CO)N1C[C@H](C)[C@H](CN(C)C(=O)c2cccnc2)Oc2ncc(-c3ccc(C#N)cc3)cc2C1=O	-5	1	0	5	-7
Cc1cc(NC(=O)CSc2nccn2-c2cccc(C)c2C)no1	.	.	-28*	-4	.
O=C(CSc1nnc(CNC(=O)c2ccc(F)cc2)o1)NCC1CCCO1 (stereo not given)	1	1	2	-15	-6
COc1ccc(N2CCN(C(=O)c3ccc(Br)cc3)CC2)c([N+](=O)[O-])c1	.	.	-24*	-3	.
C[C@H](CO)N1C[C@H](C)[C@@H](CN(C)Cc2ccccc2)OCCCC[C@H](C)Oc2ccc(NS(=O)(=O)c3cccs3)cc2C1=O	3	10	3	7	2
O=C(N/N=C/c1cccc(Oc2ccccc2)c1)c1cccc(Br)c1	0	-4	-22	-3	1
Cc1ccccc1CN1C(=O)c2ccccc2Sc2ccc(C(=O)O)cc21	-1	18	-34*	-20	0
O=C(CSC(=S)N1CCCC1)c1cc(Br)cc(Br)c1O	.	.	-30*	-11	.
CN(C)CC#Cc1ccc([C@@H]2[C@@H](CO)N3CCCCN(CC4CC4)C[C@H]23)cc1	1	0	6	55*	0
S=C(c1ccc(-c2ccc(Br)cc2)o1)N1CCOCC1	-1	2	-30*	-5	-3
CCCCNC(=O)c1ccc2nc(CC)c(N(C)Cc3cccs3)n2c1	-1	-2	-44	-19	6
N#C[C@@H]1[C@@H](c2ccc(-c3ccc(F)cc3)cc2)[C@H](CO)N1c1nc(-c2ccccc2)cs1	3	0	-4	-38	-13
O=C(CS(=O)(=O)c1ccccc1)Nc1ccccn1	.	.	16	-4	.
C[C@@H]1CN([C@@H](C)CO)S(=O)(=O)c2ccc(C#CC(C)(C)O)cc2O[C@H]1CN(C)C(=O)C1CC1	.	.	-2	.	.
NNC(=O)c1ccc2nc(-c3ccc(Br)cc3)cn2c1	.	.	-28*	-8	.
Cc1ccc(S(=O)(=O)N(C)C[C@H]2OCCCC[C@H](C)Oc3ccc(NS(=O)(=O)c4ccc(Cl)cc4)cc3C(=O)N([C@H](C)CO)C[C@H]2C)cc1	0	-1	0	-14	4
C/C(=N\NC(=O)c1nnn(-c2nonc2N)c1CN1CCCCCC1)c1ccc(Br)cc1	2	-1	5	-14	2
Cc1ccc2nc(CSc3nc(C)ccc3C#N)[nH]c2c1	-2	-4	7	-14	-4
Cc1ccc(S(=O)(=O)N2[C@@H](c3ccc(Cl)cc3)C(C(=O)O)=CC[C@H]2c2cccc(C)c2)cc1	1	-4	-22*	-4	1
Cn1c(SCc2ccccc2)nc(C(F)(F)F)cc1=O	.	.	-23*	-12	.
CCc1cc(C(=O)Nc2cc(Cl)ccc2N2CCN(C)CC2)sc1C	.	.	1	4	.
CC1CCCN(C(=O)c2ccc3c(=O)n(C4CCCC4)c(=S)[nH]c3c2)C1 (stereo not given)	17	-2	15	-15	-6
COc1ccc(CN2CC3(CCN(C(=O)Nc4cccc(F)c4)CC3)c3c([nH]c4cc(OC)ccc34)[C@@H]2CO)cc1	.	.	0	.	.
O=C(COc1ccc(Cl)cc1)Nc1c(-c2cccs2)nc2ccccn12	.	.	12	-10	.
SMILES	Cneo AK release	PglD DTNB	rRNA inh HTS	RAD52 inh	RAD54 branch
Cc1cc(C(=O)Nc2cccc3c2O[C@@H](CN(C)Cc2ccncc2)[C@H](C)CN([C@H](C)CO)C3=O)n(C)n1	0	-152	3	-1	-5
CCOC(=O)NC(=O)COC(=O)CCCSc1nc2ccccc2s1	.	.	-27*	-14	.
C=COCCNC(=O)Nc1ccc(Cl)c(Cl)c1	2	-2	-21*	-4	2
Cc1ccc(NC(=O)CNCc2cccs2)c(Br)c1	-3	0	-27*	-9	-18
Cc1ccc(-c2nnc(Nc3ccc(OCC(N)=O)cc3)c3ccccc23)cc1S(N)(=O)=O	0	-2	-13	-7	9
COC(=O)c1ccccc1N=Nc1c(C)noc1C	.	.	-28*	-19	.
CC(C)(C)N(Cc1ccccc1)C(=O)CN1C(=O)c2ccccc2S1(=O)=O	0	-1	-24*	-19	0
CCOc1cc(/C=C(\C#N)C(=O)Nc2cccc(C(=O)O)c2)ccc1OCc1ccccc1Cl	-1	-5	1	-21	-11
C[C@H]1CN([C@@H](C)CO)C(=O)c2cc(NS(=O)(=O)c3ccc(Cl)cc3)ccc2O[C@@H]1CN(C)C(=O)Nc1ccc(C(F)(F)F)cc1	.	.	-4	.	.
Cc1ccc(-c2cnc3c(c2)C(=O)N([C@H](C)CO)C[C@@H](C)[C@H](CN(C)C)O3)cc1	-6	-1	4	-1	-1
COc1ccc(S(=O)(=O)N(C)C[C@@H]2Oc3c(NS(=O)(=O)c4ccc(Cl)cc4)cccc3C(=O)N([C@@H](C)CO)C[C@H]2C)cc1	4	0	-2	.	23
O=C(Nc1ccc(F)cc1)N[C@@H]1CC[C@H](CC(=O)N2CCOCC2)O[C@H]1CO	3	-4	-2	-8	6
Nc1nc(N)c(Cc2ccc(Cl)cc2Cl)c(N)n1	.	.	-29*	-23	.
O=C(COC(=O)CCCc1nc2ccccc2s1)NC(=O)NCc1ccco1	-2	0	-19*	-18	3
CCCNC(=O)Nc1ccc2c(c1)OC[C@H](C)N(Cc1cccnc1)C[C@H](C)[C@@H](OC)CN(C)C2=O	.	.	1	6	.
Cc1cc(C(=O)CSc2nnc(C3CC3)n2C2CC2)c(C)n1C(C)C	1	0	-10	-13	-9
COc1ccc(CN(C)C[C@@H]2OCCCC[C@H](C)Oc3ccc(NC(=O)NC4CCCCC4)cc3C(=O)N([C@H](C)CO)C[C@H]2C)cc1	2	-2	-1	26	3
CNC[C@@H]1OCCCC[C@H](C)Oc2ccc(NS(=O)(=O)c3cn(C)cn3)cc2C(=O)N([C@@H](C)CO)C[C@H]1C	.	.	10	-357	.
COc1ccc(CN(C)C[C@@H]2Oc3ccc(NC(=O)Nc4ccc5c(c4)OCO5)cc3C(=O)N([C@H](C)CO)C[C@H]2C)cc1	17	6	-1	1	67*
CCc1cccc(NC(=O)Cn2c3[n+](c4ccc(C(F)(F)F)cc42)CCCCC3)c1	.	.	-45*	9	.

Bioassay records deposited in PubChem BioAssay by Broad Institute.
